Data as given in ChEMBL document CHEMBL5724801, “EUbOPEN Chemogenomics Library - Multiplex” (2024).
Several values for one entry are separate records, joined by “and”; a condition that tells them apart may be missing. Identical values can stand only once.

Tested on: HEK-293T
Experiment: Multiplex assay against HEK293T
Assay type: toxicity, cell-based
Conditions: human
Outline: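 Cells stained live at seeding with Hoechst33342, BioTracker Green Microtubule Cytoskeleton Dye, MitoTracker Red and Annexin V Alexa Fluor 680 were imaged on a CQ1 microscope at 37°C and 5% CO2 after compound addition. Their classification by CellPathfinder machine-learning gating ran from Hoechst high-intensity objects versus normal cells, to healthy, pyknosed or fragmented nuclei among normal cells, to mitotic or apoptotic among pyknosed cells. Tubulin, mitochondrial-mass and membrane-permeability phenotypes are per cents of healthy-nucleus cells.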

[1] = 12 h, 1 µM, compound concentration 1 uM
[2] = 12 h, 10 µM, compound concentration 10 uM
[3] = 24 h, 1 µM, compound concentration 1 uM
[4] = 24 h, 10 µM, compound concentration 10 uM
[5] = 48 h, 1 µM, compound concentration 1 uM
[6] = 48 h, 10 µM, compound concentration 10 uM

Compound: O=C(NCCO)c1cccc(-c2cc(Nc3ccc(OC(F)(F)F)cc3)ncn2)c1
- Population Apoptotic (%) [1]: 27% and 40%
- Population Fragmented Nuclei (%) [1]: 7% and 4%
- Population Healthy Nuclei (%) [1]: 78% and 77%
- Population Hoechst High Intensity Objects (%) [1]: 8% and 6%
- Population Membrane Permeable-Phenotype (%) [1]: 0%
- Population Mitochondria Different-Phenotype (%) [1]: 47% and 60%
- Population Mitotic Cells (%) [1]: 72% and 59%
- Population Normal (%) [1]: 91% and 93%
- Population Pyknosed Nuclei (%) [1]: 13% and 17%
- Population Tubulin-Different-Phenotype (%) [1]: 23% and 16%
- Total Cell Count [1]: 409 and 262
- Population Apoptotic (%) [2]: 55% and 63%
- Population Fragmented Nuclei (%) [2]: 6% and 5%
- Population Healthy Nuclei (%) [2]: 76% and 73%
- Population Hoechst High Intensity Objects (%) [2]: 10% and 12%
- Population Membrane Permeable-Phenotype (%) [2]: 0%
- Population Mitochondria Different-Phenotype (%) [2]: 69% and 74%
- Population Mitotic Cells (%) [2]: 44% and 36%
- Population Normal (%) [2]: 89% and 87%
- Population Pyknosed Nuclei (%) [2]: 17% and 21%
- Population Tubulin-Different-Phenotype (%) [2]: 49% and 26%
- Total Cell Count [2]: 374 and 325
- Population Apoptotic (%) [3]: 26% and 41%
- Population Fragmented Nuclei (%) [3]: 11% and 7%
- Population Healthy Nuclei (%) [3]: 78% and 79%
- Population Hoechst High Intensity Objects (%) [3]: 4% and 6%
- Population Membrane Permeable-Phenotype (%) [3]: 0%
- Population Mitochondria Different-Phenotype (%) [3]: 21% and 38%
- Population Mitotic Cells (%) [3]: 73% and 58%
- Population Normal (%) [3]: 95% and 93%
- Population Pyknosed Nuclei (%) [3]: 10% and 13%
- Population Tubulin-Different-Phenotype (%) [3]: 15% and 17%
- Total Cell Count [3]: 538 and 331
- Population Apoptotic (%) [4]: 39% and 50%
- Population Fragmented Nuclei (%) [4]: 5% and 6%
- Population Healthy Nuclei (%) [4]: 80% and 77%
- Population Hoechst High Intensity Objects (%) [4]: 7% and 14%
- Population Membrane Permeable-Phenotype (%) [4]: 0%
- Population Mitochondria Different-Phenotype (%) [4]: 61% and 56%
- Population Mitotic Cells (%) [4]: 60% and 50%
- Population Normal (%) [4]: 92% and 85%
- Population Pyknosed Nuclei (%) [4]: 14% and 15%
- Population Tubulin-Different-Phenotype (%) [4]: 38% and 22%
- Total Cell Count [4]: 447 and 354
- Population Apoptotic (%) [5]: 17% and 37%
- Population Fragmented Nuclei (%) [5]: 12% and 9%
- Population Healthy Nuclei (%) [5]: 80% and 79%
- Population Hoechst High Intensity Objects (%) [5]: 3% and 5%
- Population Membrane Permeable-Phenotype (%) [5]: 2% and 0%
- Population Mitochondria Different-Phenotype (%) [5]: 17% and 23%
- Population Mitotic Cells (%) [5]: 82% and 62%
- Population Normal (%) [5]: 96% and 94%
- Population Pyknosed Nuclei (%) [5]: 7% and 10%
- Population Tubulin-Different-Phenotype (%) [5]: 13% and 9%
- Total Cell Count [5]: 897 and 476
- Population Apoptotic (%) [6]: 41% and 58%
- Population Fragmented Nuclei (%) [6]: 10% and 16%
- Population Healthy Nuclei (%) [6]: 79% and 72%
- Population Hoechst High Intensity Objects (%) [6]: 8% and 17%
- Population Membrane Permeable-Phenotype (%) [6]: 1% and 0%
- Population Mitochondria Different-Phenotype (%) [6]: 36%
- Population Mitotic Cells (%) [6]: 58% and 41%
- Population Normal (%) [6]: 91% and 82%
- Population Pyknosed Nuclei (%) [6]: 10% and 11%
- Population Tubulin-Different-Phenotype (%) [6]: 18% and 13%
- Total Cell Count [6]: 595 and 504

Compound: O=C1COc2nccc(-c3ccccc3F)c2CN1Cc1cc(C(F)(F)F)cc(C(F)(F)F)c1
- Population Apoptotic (%) [1]: 31% and 51%
- Population Fragmented Nuclei (%) [1]: 8% and 4%
- Population Healthy Nuclei (%) [1]: 80% and 83%
- Population Hoechst High Intensity Objects (%) [1]: 5% and 10%
- Population Membrane Permeable-Phenotype (%) [1]: 0%
- Population Mitochondria Different-Phenotype (%) [1]: 41% and 67%
- Population Mitotic Cells (%) [1]: 68% and 48%
- Population Normal (%) [1]: 94% and 89%
- Population Pyknosed Nuclei (%) [1]: 10% and 11%
- Population Tubulin-Different-Phenotype (%) [1]: 27% and 20%
- Total Cell Count [1]: 397 and 333
- Population Apoptotic (%) [2]: 38% and 57%
- Population Fragmented Nuclei (%) [2]: 10% and 8%
- Population Healthy Nuclei (%) [2]: 76% and 79%
- Population Hoechst High Intensity Objects (%) [2]: 9% and 5%
- Population Membrane Permeable-Phenotype (%) [2]: 0%
- Population Mitochondria Different-Phenotype (%) [2]: 67% and 76%
- Population Mitotic Cells (%) [2]: 61% and 42%
- Population Normal (%) [2]: 90% and 94%
- Population Pyknosed Nuclei (%) [2]: 13% and 12%
- Population Tubulin-Different-Phenotype (%) [2]: 68% and 39%
- Total Cell Count [2]: 475 and 382
- Population Apoptotic (%) [3]: 21% and 59%
- Population Fragmented Nuclei (%) [3]: 8% and 5%
- Population Healthy Nuclei (%) [3]: 84% and 87%
- Population Hoechst High Intensity Objects (%) [3]: 3% and 8%
- Population Membrane Permeable-Phenotype (%) [3]: 0%
- Population Mitochondria Different-Phenotype (%) [3]: 32% and 39%
- Population Mitotic Cells (%) [3]: 78% and 40%
- Population Normal (%) [3]: 96% and 91%
- Population Pyknosed Nuclei (%) [3]: 7% and 6%
- Population Tubulin-Different-Phenotype (%) [3]: 23% and 12%
- Total Cell Count [3]: 517 and 428
- Population Apoptotic (%) [4]: 52% and 36%
- Population Fragmented Nuclei (%) [4]: 10% and 7%
- Population Healthy Nuclei (%) [4]: 76% and 79%
- Population Hoechst High Intensity Objects (%) [4]: 5%
- Population Membrane Permeable-Phenotype (%) [4]: 0%
- Population Mitochondria Different-Phenotype (%) [4]: 71% and 72%
- Population Mitotic Cells (%) [4]: 47% and 63%
- Population Normal (%) [4]: 94%
- Population Pyknosed Nuclei (%) [4]: 13% and 12%
- Population Tubulin-Different-Phenotype (%) [4]: 68% and 44%
- Total Cell Count [4]: 520 and 492
- Population Apoptotic (%) [5]: 27% and 38%
- Population Fragmented Nuclei (%) [5]: 13% and 9%
- Population Healthy Nuclei (%) [5]: 80% and 81%
- Population Hoechst High Intensity Objects (%) [5]: 2% and 4%
- Population Membrane Permeable-Phenotype (%) [5]: 0%
- Population Mitochondria Different-Phenotype (%) [5]: 29% and 23%
- Population Mitotic Cells (%) [5]: 72% and 61%
- Population Normal (%) [5]: 97% and 95%
- Population Pyknosed Nuclei (%) [5]: 6% and 8%
- Population Tubulin-Different-Phenotype (%) [5]: 14% and 12%
- Total Cell Count [5]: 743 and 574
- Population Apoptotic (%) [6]: 44% and 56%
- Population Fragmented Nuclei (%) [6]: 13% and 11%
- Population Healthy Nuclei (%) [6]: 75% and 80%
- Population Hoechst High Intensity Objects (%) [6]: 3% and 2%
- Population Membrane Permeable-Phenotype (%) [6]: 0%
- Population Mitochondria Different-Phenotype (%) [6]: 63% and 51%
- Population Mitotic Cells (%) [6]: 55% and 43%
- Population Normal (%) [6]: 96% and 97%
- Population Pyknosed Nuclei (%) [6]: 11% and 7%
- Population Tubulin-Different-Phenotype (%) [6]: 46% and 25%
- Total Cell Count [6]: 713 and 669
